Reference: ChEMBL document CHEMBL1128483, “Peptide mimetics of thyrotropin-releasing hormone based on a cyclohexane framework: design, synthesis, and cognition-enhancing properties” (1995)

What was measured:
Assay type in all cases: functional
[1] = system: Mus musculus; experiment: Activity was evaluated in C57BL/10 mice by Morris water Maze test and mean latency for TRH was reported at 0.01 mg/Kg i.p. dosage.
In short: (§1)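 Male C57BL/10 mice (17–21 g, housed 10 per group, food and water ad libitum). Drug in saline or 5% acacia, 10 mL/kg, given ip 30 min before the first of four trials to find a hidden submerged platform. Score was each mouse's mean total latency over the four trials; group mean ± SEM. Vehicle group included. Analysis: one-way ANOVA, then Dunnett t-test versus vehicle, p < 0.05.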

[2] = system: Mus musculus; experiment: Activity was evaluated in C57BL/10 mice by Morris water Maze test and mean latency for TRH was reported at 0.1 mg/Kg i.p. dosage.; in short: as §1
[3] = system: Mus musculus; experiment: Activity was evaluated in C57BL/10 mice by Morris water Maze test and mean latency for TRH was reported at 1.0 mg/Kg i.p. dosage.; in short: as §1
[4] = system: Mus musculus; experiment: Activity was evaluated in C57BL/10 mice by Morris water Maze test and mean latency for TRH was reported at 0.001 mg/Kg i.p. dosage.; in short: as §1
[5] = system: Mus musculus; experiment: Activity was evaluated in C57BL/10 mice by Morris water Maze test and mean latency for TRH was reported at 3.0 mg/Kg i.p. dosage.; in short: as §1
[6] = system: Mus musculus; experiment: Activity was evaluated in C57BL/10 mice by Morris water Maze test and mean latency for TRH was reported at 10.0 mg/Kg i.p. dosage.; in short: as §1
[7] = system: Mus musculus; experiment: Activity was evaluated in C57BL/10 mice by Morris water Maze test and mean latency for TRH was reported at 0.03 mg/Kg i.p. dosage.; in short: as §1
[8] = system: Mus musculus; experiment: Activity was evaluated in C57BL/10 mice by Morris water Maze test and mean latency for TRH was reported at 0.003 mg/Kg i.p. dosage.; in short: as §1
[9] = system: Mus musculus; experiment: Activity was evaluated in C57BL/10 mice by Morris water Maze test and mean latency for TRH was reported at 0.3 mg/Kg i.p. dosage.; in short: as §1
[10] = system: Mus musculus; experiment: Activity was evaluated in C57BL/10 mice by Morris water Maze test and mean latency for TRH was reported at 0.00003 mg/Kg i.p. dosage.; in short: as §1
[11] = system: Mus musculus; experiment: Activity was evaluated in C57BL/10 mice by Morris water Maze test and mean latency for TRH was reported at 0.03 mg/Kg p.o. dosage.
In short: (§2)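 Spatial water-maze task in male C57BL/10 mice (17–21 g, group-housed, ad libitum food and water). Oral dosing (saline or 5% acacia vehicle, 10 mL/kg) 30 min before four trials locating a submerged platform. Latency recorded per trial; the mean total over the four trials was the animal's score, reported as mean ± SEM. Vehicle controls included. Groups compared with vehicle by one-way ANOVA and Dunnett t-test (p < 0.05).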

[12] = system: Mus musculus; experiment: Activity was evaluated in C57BL/10 mice by Morris water Maze test and mean latency for TRH was reported at 0.0003 mg/Kg i.p. dosage.; in short: as §1
[13] = system: Mus musculus; experiment: Activity was evaluated in C57BL/10 mice by Morris water Maze test and mean latency for TRH was reported at 0.0003 mg/Kg p.o. dosage.; in short: as §2
[14] = system: Mus musculus; experiment: Activity was evaluated in C57BL/10 mice by Morris water Maze test and mean latency for TRH was reported at 0.00003 mg/Kg p.o. dosage.; in short: as §2
[15] = system: Mus musculus; experiment: Activity was evaluated in C57BL/10 mice by Morris water Maze test and mean latency for TRH was reported at 0.003 mg/Kg p.o. dosage.; in short: as §2
[16] = system: Mus musculus; experiment: Activity was evaluated in C57BL/10 mice by Morris water Maze test and mean latency for TRH was reported at 3 mg/Kg i.p. dosage.; in short: as §1
[17] = system: Mus musculus; experiment: Activity was evaluated in C57BL/10 mice by Morris water Maze test and mean latency for TRH was reported at 0.3 mg/Kg p.o. dosage.; in short: as §2
[18] = system: Mus musculus; experiment: Activity was evaluated in C57BL/10 mice by Morris water Maze test and mean latency for TRH was reported at 3 mg/Kg p.o. dosage.; in short: as §2
[19] = system: Mus musculus; experiment: Activity was evaluated in C57BL/10 mice by Morris water Maze test and mean latency for TRH was reported at 0.1 mg/Kg p.o. dosage.; in short: as §2
[20] = system: Mus musculus; experiment: Activity was evaluated in C57BL/10 mice by Morris water Maze test and mean latency for TRH was reported at 0.01 mg/Kg p.o. dosage.; in short: as §2

| Structure (SMILES) | Mean latency [1] | Mean latency [2] | Mean latency [3] | Mean latency [4] | Mean latency [7] | Mean latency [8] | Mean latency [9] | Mean latency [11] | Mean latency [15] | further results |
| --- | --- | --- | --- | --- | --- | --- | --- | --- | --- | --- |
| NC(=O)C[C@@H]1C[C@H](Cc2c[nH]cn2)C[C@H](C[C@@H]2CCC(=O)N2)C1 | 38.72 s | 45.06 s | 25.23 s | 47.62 s | – | – | – | – | – | – |
| NC(=O)[C@@H]1CCCN1C(=O)[C@H](Cc1c[nH]cn1)NC(=O)[C@@H]1CCC(=O)N1 [PROTIRELIN] | 37.97 s | 25.76 s | 28.87 s | 50.59 s | 32.69 s | 43.08 s | 20.85 s | – | – | Mean latency [5]: 33.57 s; Mean latency [6]: 46 s |
| NC(=O)C[C@@H]1C[C@@H](Cc2c[nH]cn2)C[C@H](C[C@@H]2CCC(=O)N2)C1 | 57.12 s | 46.09 s | 24.19 s | – | – | – | – | – | – | – |
| C[C@H]1C[C@@H](CC(N)=O)C[C@@H](C[C@@H]2CCC(=O)N2)C1 | 42.77 s | 30.08 s | – | – | 37.86 s | – | 43.13 s | – | – | – |
| NC(=O)C[C@@H]1C[C@H](Cc2c[nH]cn2)C[C@H](C[C@@H]2CCC(=O)N2Cc2ccccc2)C1 | – | – | – | – | 15.65 s | 22.24 s | 17.62 s | 21.1 s | 35.23 s | Mean latency [10]: 62.15 s; Mean latency [12]: 33.29 s; Mean latency [13]: 30.9 s; Mean latency [14]: 46.67 s; Mean latency [16]: 31.62 s |
| NC(=O)C[C@@H]1C[C@@H](Cc2c[nH]cn2)C[C@H](C[C@@H]2CCC(=O)N2Cc2ccccc2)C1 | – | – | – | – | – | – | – | 28.87 s | 37.01 s | Mean latency [17]: 27.59 s; Mean latency [13]: 42.81 s; Mean latency [18]: 43.72 s; Mean latency [14]: 51.7 s |
| C[C@H]1C[C@@H](CC(N)=O)C[C@@H](C[C@@H]2CCC(=O)N2Cc2ccccc2)C1 | 22.15 s | 26.87 s | – | 47.48 s | 26.49 s | 36.26 s | – | 32.87 s | 42.2 s | Mean latency [17]: 46.53 s; Mean latency [19]: 24.55 s; Mean latency [20]: 35.88 s |
